This excerpt belongs to a sample that is enriched for hits.
bCat KO growth: primary screen for growth suppressors in beta-catenin knockout HCT116 cells (colon tumor, human) | 140,000 compounds, 1.5% hits | HCT116 beta-catenin knockout viability, CellTiter-Glo, 60 h; stronger effect = lower value | AID 818, 2007 | viability, % at 10 µM;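 active = viability at or under a set limit, the compound median less 4 SD, cut at about 6% in these data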;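 note: 0% = Hyamine 1622 control at 20 µM and 100% = untreated cell control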
HUVEC inhibit: inhibitors of HUVEC proliferation, primary screen, cell-based, 384-well; CellTiter-Glo luminescence, 72 h; stronger effect = lower value; 86,000 compounds, 1.1% hits; viability, % at 10 µM (by protocol);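 active = viability at or below 30%; inactive = viability above 30%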;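 note: 100% = median luminescence of DMSO-only cell control wells on each plate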
PTEN del growth: growth suppression of PTEN-null HCT116, primary screen, cell-based, CellTiter-Glo; HCT116 PTEN-null viability, 60 h; stronger effect = lower value; viability, % at 10 µM; 140,000 compounds, 1.2% hits; AID 827, 2007;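 active = viability at or below a set limit, 4 SD under the median of all tested compounds, cut at about 3.7% in these data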;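 note: PTEN knockout HCT116 line with beta catenin targeted HCT116 as companion control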
H69AR growth 86K: proliferation blockers of H69AR lung cancer cells, primary screen, cell-based, human, 86K library; AID 598, 2007; viability, % at 10 µM; 85,000 compounds, 6% hits; H69AR lung tumor viability, ATP luminescence, 72 h; stronger effect = lower value;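 active = viability at or below 40%; inactive = viability above 40%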;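 note: multidrug resistant small cell line overexpressing MRP-1 efflux transporter; 100% = mean luminescence of untreated control wells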
PTK2B oligo ant: antagonists of Pyk2 self-association, primary screen, Q293 cells, FERM NanoBiT luminescence, HTS; Protein-tyrosine kinase 2-beta (Homo sapiens), Q14289; stronger effect = lower value; z-score (the deposit names both 25 µM and 10 µM); 99,000 compounds, 0.83% hits;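 active = Z-score of -3 or lower, scaled per plate to the spread of control and sample wells; inactive = z-score above -3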;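 note: negative z-score means lost luminescence so less FERM oligomerization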
Target sequence (Q14289 whole entry, looked up): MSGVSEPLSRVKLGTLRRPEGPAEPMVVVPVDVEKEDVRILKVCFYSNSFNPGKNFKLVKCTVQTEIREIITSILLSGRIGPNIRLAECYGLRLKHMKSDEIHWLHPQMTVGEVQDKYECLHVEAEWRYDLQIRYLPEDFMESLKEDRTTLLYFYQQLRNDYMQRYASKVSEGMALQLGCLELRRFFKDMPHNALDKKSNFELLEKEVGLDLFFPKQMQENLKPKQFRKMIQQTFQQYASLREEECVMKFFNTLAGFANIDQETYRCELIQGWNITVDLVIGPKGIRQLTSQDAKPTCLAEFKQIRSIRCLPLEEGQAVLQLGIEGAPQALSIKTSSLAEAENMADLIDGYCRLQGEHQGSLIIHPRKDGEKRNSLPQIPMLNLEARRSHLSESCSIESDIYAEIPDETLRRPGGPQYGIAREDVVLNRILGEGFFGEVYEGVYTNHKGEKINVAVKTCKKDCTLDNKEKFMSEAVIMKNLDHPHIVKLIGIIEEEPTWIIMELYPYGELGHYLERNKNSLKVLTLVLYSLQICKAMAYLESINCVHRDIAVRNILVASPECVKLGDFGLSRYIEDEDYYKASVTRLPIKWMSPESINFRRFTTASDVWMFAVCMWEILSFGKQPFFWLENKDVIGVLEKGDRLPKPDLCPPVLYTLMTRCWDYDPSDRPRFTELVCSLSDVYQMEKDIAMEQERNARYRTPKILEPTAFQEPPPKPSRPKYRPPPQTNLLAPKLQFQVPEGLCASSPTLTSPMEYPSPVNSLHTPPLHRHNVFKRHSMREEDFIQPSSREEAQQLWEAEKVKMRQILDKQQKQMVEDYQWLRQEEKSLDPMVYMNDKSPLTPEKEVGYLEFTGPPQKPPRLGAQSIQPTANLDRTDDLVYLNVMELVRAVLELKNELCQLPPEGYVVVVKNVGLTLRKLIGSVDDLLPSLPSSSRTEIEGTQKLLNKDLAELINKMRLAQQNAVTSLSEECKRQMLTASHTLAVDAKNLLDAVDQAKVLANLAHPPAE
Lung fibro prol: antiproliferative effect on LL 47 fibroblasts – human, LL 47 cells, CellTiter-Glo luminescence, primary screen. LL 47 human lung fibroblast viability, ATP luminescence; stronger effect = lower value. AID 719, 2007. viability, % at 10 µM. 85,000 compounds, 1.1% hits;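 active = viability at or below 50% in the single dose screen; inactive = viability above 50%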;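 note: compound exposure lasted 72 h before the ATP readout; 100% = median luminescence of untreated cell-only wells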
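Test system: LL 47 human lung fibroblasts / Quantity: 1,150 cells in each well / Medium: IMEM growth medium with 15% fetal bovine serum / Incubation: 72 h compound exposure at 37 °C after overnight plating / Detection: CellTiter-Glo luminescence measuring cellular ATP / Read-out: % viability versus median cells-only luminescence / Benchmarks: cell-only wells, no compound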
* marks the source's active call; other numbers are inactive results; . = no result shown.

SMILES | bCat KO growth | HUVEC inhibit | PTEN del growth | H69AR growth 86K | PTK2B oligo ant | Lung fibro prol
Cc1ccccc1Cn1ccc(NC(=O)c2nn(C)cc2[N+](=O)[O-])n1 | 3.8* | . | 2.1* | . | . | .
Cc1ccc(CSC2=Nc3ccccc3C3=NC(CC(=O)NCc4ccco4)C(=O)N23)cc1 (stereo unspecified) | 102 | 79 | 95 | 29* | 1.1 | 101
CC1=CCC[C@@H]2[C@@](C)(CC/C(C)=C/C(=O)O)[C@H](C)CC[C@@]12C | 82 | . | 89 | . | . | .
CCN(CCNC(=O)C1CCN(Cc2nc(-c3cccc(Cl)c3)oc2C)CC1)c1ccccc1 | 1.3* | 5.4* | 1.5* | 3.0* | 0.32 | 43*
COc1ccc(N2CCN(C(=O)CC34CC5CC(CC(C5)C3)C4)CC2)c([N+](=O)[O-])c1 | 65 | . | 74 | . | -1.1 | .
Cc1ccc(-c2cc(-c3ccc(F)cc3)c(C#N)c(N)n2)o1 | 94 | . | 87 | . | . | .
OC(CNCCC1C=Nc2ccccc21)Cn1c2ccc(Cl)cc2c2cc(Cl)ccc21 (stereo unspecified) | 1.2* | . | 1.5* | . | . | .
COc1ccc(Cl)cc1S(=O)(=O)n1cnc2ccccc21 | 92 | 58 | 97 | 17* | 0.86 | 80
COc1ccc(-c2noc(CCC(=O)NCCCN3CCC(C)CC3)n2)cc1 | 99 | 99 | 110 | 97 | 0.74 | 100
C/C(=N\Nc1cc(Cl)nc(C)n1)c1ccc(C)cc1 | . | . | . | . | 1.1 | .
CCOC(=O)C1=C(C)OC(N)=C(C#N)C1c1c(C)nn(-c2ccccc2)c1Cl (stereo unspecified) | 96 | 84 | 93 | . | -0.83 | 92
COc1cccc(/C=N/n2c(-c3ccco3)nc3ccccc3c2=O)c1OC | 104 | . | 108 | . | . | .
CCOC(=O)c1cnc(-n2nc(C)cc2C)nc1Nc1ccc(N(C)C)cc1 | 10 | 56 | 10 | 3.0* | -0.95 | 30*
O=C(NC(Cc1ccccc1)C(=O)O)/C(=C\c1ccc(F)cc1)NC(=O)c1ccccc1 (stereo unspecified) | 103 | . | 104 | . | -0.41 | .
COC(=O)c1cc(S(=O)(=O)n2nc(C)c(Br)c2C)c(Cl)cc1Cl | 80 | 96 | 76 | 56 | 0.9 | 96
Cc1nc2c(ccc3nc(NC(=O)c4ccc(S(=O)(=O)N(C)C)cc4)sc32)s1 | 80 | 47 | 74 | 35* | 0.61 | 95
O=C(C[n+]1ccc(-c2nnc3n2CCC3)cc1)c1ccc(Cl)cc1 | 96 | . | 105 | . | . | .
CC(Sc1nnc(-c2ccccc2)c(-c2ccccc2)n1)C(=O)N1CCc2ccccc21 (stereo unspecified) | 70 | . | 66 | . | . | .
CCOC(=O)C1=C(C)NC(C)=C(C(=O)OCC)C1c1sccc1C | 66 | . | 60 | . | -3.3* | .
Cn1c(-c2ccc(F)cc2)cnc1NCc1cccc(F)c1 | 80 | 80 | 80 | 36* | -0.2 | 75
Cc1ccc(C(=O)N/C(N)=N/c2nc3ccccc3o2)cc1 | 44 | 94 | 39 | 47 | -0.25 | 103
O=C(Nc1ccccc1C(F)(F)F)N1CCCCCC1 | 90 | 89 | 93 | 88 | 0.99 | 101
CC1Cc2ccccc2N1C(=O)CSc1nc2c(c(=O)n(C)c(=O)n2C)n1Cc1ccc(F)cc1 (stereo unspecified) | . | 50 | . | 11* | -0.02 | 30*
COc1ccc(CC(=O)NC(C)c2nnc(SCCOc3ccc(OC)cc3)n2C)cc1 (stereo unspecified) | 92 | 108 | . | 94 | 0.85 | 102
CN(C)S(=O)(=O)c1cccc(NC(=O)c2ccc(N3CCOCC3)c([N+](=O)[O-])c2)c1 | 57 | . | 57 | . | . | .
COc1cc(-c2nc(-c3ccc4c(c3)-c3ccccc3S4(=O)=O)c(-c3ccccc3)[nH]2)cc(OC)c1OC | 69 | 65 | 69 | 61 | -3* | 99
